Data set [1] in a line: Selectivity index, ratio of Ki for human HGPRT to Ki for Plasmodium falciparum HGPRT.
Data set [2] can be described thus: Inhibition of Plasmodium falciparum HGPRT using xanthine as substrate by Hanes-plot based method. The method, boiled down:
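Ki was determined for PfHGXPRT using xanthine as the substrate, under the conditions used for human HGPRT. The reaction was followed spectrophotometrically at 255 nm, with Δε 4670 M⁻¹ cm⁻¹. Km for xanthine was 189 ± 18 μM.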

The target of data set [3] is T1, Hypoxanthine-guanine phosphoribosyltransferase (Homo sapiens, UniProt P00492).
T1 sequence (P00492 whole entry): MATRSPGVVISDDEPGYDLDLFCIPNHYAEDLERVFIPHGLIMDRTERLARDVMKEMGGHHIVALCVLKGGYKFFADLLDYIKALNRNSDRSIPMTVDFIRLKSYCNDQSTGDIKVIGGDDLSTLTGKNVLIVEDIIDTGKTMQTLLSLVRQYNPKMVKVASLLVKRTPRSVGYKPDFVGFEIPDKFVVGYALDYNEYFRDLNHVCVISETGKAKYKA
As to the kind of experiment: Inhibition of human HGPRT using Prib-PP as substrate by Hanes-plot based method.

Data set [4] can be described thus: Cytotoxicity against human CCRF-CEM cells assessed as cell viability at 10 uM. In kind it is cell-based. As to conditions: read-out: Activity. The procedure, abridged: (§1)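 Percent viability of human HepG2 (hepatocellular carcinoma) and CCRF-CEM (T-cell leukemia) cells after exposure to a single fixed prodrug concentration of 10 μM, expressed relative to untreated control cells.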

Data set [5] deals with Plasmodium falciparum. Put plainly: Antimalarial activity against Plasmodium falciparum D6 in erythrocytes assessed as reduction in 3H-hypoxanthine uptake incubated for 96 hrs and 3H-hypoxanthine added after 48 hrs of compound addition.
Data set [6] concerns Plasmodium falciparum. As to the kind of experiment: Antimalarial activity against chloroquine-resistant Plasmodium falciparum W2 in erythrocytes assessed as reduction in 3H-hypoxanthine uptake incubated for 96 hrs and 3H-hypoxanthine added after 48 hrs of compound addition.
Data set [7] is described as follows: Cytotoxicity against human HepG2 cells assessed as cell viability at 10 uM. In kind it is cell-based. To be noted: read-out: Activity. The procedure, abridged: as §1

We go through 13 molecules from ChEMBL document CHEMBL4311966, “Sulfide, sulfoxide and sulfone bridged acyclic nucleoside phosphonates as inhibitors of the Plasmodium falciparum and human 6-oxopurine phosphoribosyltransferases: Synthesis and evaluation” (Eur J Med Chem, 2019).

Regarding `O=c1[nH]cnc2c1ncn2CC[S+]([O-])CCP(=O)(O)O` (configuration not stated), the Ratio Ki in data set [1] stood at 4. The inhibitory constant (Ki) in data set [2] worked out at 1 µM; in data set [3] it was 4 µM.

Take `CC(C)OC(=O)[C@H](Cc1ccccc1)NP(=O)(CCSCCn1cnc2c(=O)[nH]c(N)nc21)N[C@@H](Cc1ccccc1)C(=O)OC(C)C`: the viability at 10 µM was 106% in data set [4] and 83% in data set [7]. The 50% inhibitory concentration (IC50) in the data set on Plasmodium falciparum [5] is 5.4 µM; with Plasmodium falciparum [6], 4.4 µM.

Turning to `Nc1nc2c(ncn2CCC[S+]([O-])CP(=O)(O)O)c(=O)[nH]1` (configuration not stated), the Ratio Ki in data set [1] was 15. Besides, the Ki in data set [2] was 0.2 µM; in data set [3], 3 µM.

In the case of `O=c1[nH]cnc2c1ncn2CCCS(=O)(=O)CP(=O)(O)O`, the Ratio Ki in data set [1] came to 10. Moreover, the results for the inhibition constant (Ki) in data set [2] and in data set [3] were 4.5 µM and 46 µM, respectively.

For the molecule `O=c1[nH]cnc2c1ncn2CCC[S+]([O-])CP(=O)(O)O` (configuration not stated), in data set [1], the Ratio Ki was found to be 2.8. Further, the Ki was found to be 4 µM in data set [2] and 11 µM in data set [3].

As to `O=c1[nH]cnc2c1ncn2CCS(=O)(=O)CCP(=O)(O)O`, the Ratio Ki in data set [1] is above 22. For the same molecule, the Ki in data set [2] was 4 µM; in data set [3], above 90 µM.

Turning to `Nc1nc2c(ncn2CC[S+]([O-])CCP(=O)(O)O)c(=O)[nH]1` (configuration not stated), the Ratio Ki in data set [1] was 0.7. The values for the Ki in data set [2] and in data set [3] were 0.3 µM and 0.2 µM, respectively.

`Nc1nc2c(ncn2CCSCCP(=O)(O)O)c(=O)[nH]1`: in data set [1], the Ratio Ki amounted to 4. Further, the values for the inhibition constant Ki in data set [2] and in data set [3] were 0.1 µM and 0.4 µM, respectively.

As to `CC(C)OC(=O)[C@H](Cc1ccccc1)NP(=O)(CCSCCn1cnc2c(=O)[nH]cnc21)N[C@@H](Cc1ccccc1)C(=O)OC(C)C`, the viability at 10 µM came out at 100% in data set [4] and 90% in data set [7]. In addition, the half-inhibitory concentration (IC50) in the data set with Plasmodium falciparum [5] amounted to 4.4 µM; with Plasmodium falciparum [6], 5.4 µM.

For the molecule `O=c1[nH]cnc2c1ncn2CCCSCP(=O)(O)O`, the Ratio Ki in data set [1] was above 26. In addition, the results for the inhibition constant (Ki) in data set [2] and in data set [3] were 3 µM and above 80 µM, respectively.

For `O=c1[nH]cnc2c1ncn2CCSCCP(=O)(O)O`, the Ratio Ki in data set [1] came to 25. The Ki amounted to 0.2 µM in data set [2] and 5 µM in data set [3].

For the molecule `CC(C)OC(=O)[C@H](Cc1ccccc1)NP(=O)(CSCCCn1cnc2c(=O)[nH]c(N)nc21)N[C@@H](Cc1ccccc1)C(=O)OC(C)C`, the viability at 10 µM in data set [4] is 98%; in data set [7], 95%. Also, the values for the IC50 with Plasmodium falciparum [5] and with Plasmodium falciparum [6] were 4 µM and 5.2 µM, respectively.

In the case of `Nc1nc2c(ncn2CCCSCP(=O)(O)O)c(=O)[nH]1`, in data set [1], the Ratio Ki worked out at 1.3. Moreover, the Ki in data set [2] was determined as 1.1 µM; in data set [3] it was 1.4 µM.

A word on the Ki: it is the equilibrium dissociation constant of an inhibitor or competing ligand from its target. A low value points to a stronger hold on the target. A word on the IC50: it is the point on the concentration scale where inhibition reaches its midpoint.
